The term IC50 denotes the concentration needed to halve the response being measured. Read a low IC50 as inhibition by little substance. What is called ED50 is the dose that gives a 50% effect, or the effect in half of the subjects. As usually defined, the TD50 is the 50% point of the dose-response relation for the toxic effect studied. Read a low TD50 as greater toxicity. A word on the LD50: it is the dose at which mortality reaches 50%. Higher therefore signals a less toxic substance.

Active and inactive are the calls of the source.

The source of these data is ChEMBL document CHEMBL1122670, “Synthesis of previously inaccessible quinazolines and 1,4-benzodiazepines as potential anticonvulsants” (J Med Chem, 1984).

In data set [1] the test system is Mus musculus. The data set can be described thus: Evaluated for seizure threshold test at a dose 50 mg/kg &MST is the metrazole seizure threshold to persistent clonus. Format: functional. The essentials: (§1)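 At 0.5 h (some at 1 or 4 h), 0.5% pentylenetetrazol in 0.9% NaCl with 0.001% heparin was infused into the tail vein at 6.31 μL/s. Time to 3 s persistent clonus (MST) or tonic flexion (MMT) was converted to mg/kg, reported as % change vs controls, Student's t test.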

Data set [2] has as its system Mus musculus. The data set is described as follows: Evaluated for seizure threshold test at a dose 30 mg/kg &MST is the metrazole seizure threshold to persistent clonus. Format: functional. An outline of the steps:
as §1

The test system of data set [3] is Mus musculus. The data set is described as follows: Evaluated for seizure threshold test at a dose 50 mg/kg &MMT is the maximal metrazole threshold to tonic flexion. Type of data set: functional. An outline of the steps:
as §1

In data set [4] the test system is Mus musculus. The data set can be described thus: Evaluated for seizure threshold test at a dose 30 mg/kg &MMT is the maximal metrazole threshold to tonic flexion. Type of data set: functional. An outline of the steps: as §1
Data set [5] deals with Mus musculus. The data set can be described thus: In vivo inhibition of Benzodiazepine (BDZ) binding in mice. Format: functional, organism-based.
For data set [6], the system named is Mus musculus. The data set is described as follows: Evaluated for seizure threshold test at a dose 100 mg/kg & MST is the metrazole seizure threshold to persistent clonus. Format: functional. The essentials: as §1
Data set [7] concerns Mus musculus. The data set can be described thus: Evaluated for seizure threshold test at a dose 100 mg/kg & MMT is the maximal metrazole threshold to tonic flexion. Type of data set: functional. An outline of the steps:
as §1

The subject of data set [8] is Mus musculus. The data set can be described thus: Evaluated for seizure threshold test at a dose 39 mg/kg & MMT is the maximal metrazole threshold to tonic flexion. Type of data set: functional. An outline of the steps: as §1
Data set [9] relates to Mus musculus. The data set can be described thus: Effective dose (ED50) was determined in sc Met (pentylenetetrazole) seizure threshold test. Format: functional. An outline of the steps:
(§2)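 ADD Program screen in mice. Doses of 30, 100, 300 and 600 mg/kg were given, four animals per dose, with tests at 30 min and at 4 h. sc Met endpoint: no threshold seizure (single clonic spasm of 5 s) after an sc convulsant dose 99 of pentylenetetrazol. Rotorod assessed acute neurotoxicity. ED50/TD50 were estimated graphically; Litchfield-Wilcoxon 95% confidence limits were added for selected cases.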

Data set [10] is described as follows: Compound was determined in rotarod test and expressed as TD50. Type of data set: ADME, organism-based. The conditions noted are these: mouse, in vivo. The essentials:
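ADD Program screen in mice. Doses of 30, 100, 300 and 600 mg/kg were given, four animals per dose, with tests at 30 min and at 4 h. sc Met endpoint: no threshold seizure (single clonic spasm of 5 s) after an sc convulsant dose 99 of pentylenetetrazol. Rotorod assessed acute neurotoxicity.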
In general terms: The rotarod test checks motor coordination on a turning rod.

In data set [11] the test system is Mus musculus. The data set can be described thus: Evaluated for seizure threshold test at a dose 49 mg/kg & MST is the metrazole seizure threshold to persistent clonus. Format: functional. The essentials:
as §1

Data set [12] concerns Mus musculus. The data set is described as follows: Effective dose (ED50) was determined in sc Met (pentylenetetrazole) seizure threshold test; I = Inactive at all doses including 600 mg/kg. Format: functional, organism-based. Also noted: dose 600 mg/kg. An outline of the steps:
as §2

In data set [13] the test system is Mus musculus. The data set is described as follows: Evaluated for seizure threshold test at a dose 300 mg/kg & MMT is the maximal metrazole threshold to tonic flexion; I = Inactive. Type of data set: functional, organism-based. Also noted: dose 300 mg/kg. The essentials:
(§3)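 0.5% pentylenetetrazol (with 0.9% NaCl and 0.001% heparin) was infused into a lateral tail vein at 6.31 μL/s. Time to 3 s of persistent clonus (MST) or hindlimb tonic flexion (MMT) was converted to mg/kg infused. Tested at 0.5 h (some at 4 h or 1 h). Results are % change from controls, by Student's t test.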

In data set [14] the test system is GABA-A receptor; anion channel. The data set can be described thus: Inhibition of binding to GABA-A central benzodiazepine receptor (Inactive at 80 uM). Type of data set: protein-complex assay, Mus musculus.
In data set [15] the test system is Mus musculus. The data set is described as follows: Evaluated for seizure threshold test at a dose 300 mg/kg & MST is the metrazole seizure threshold to persistent clonus; I = Inactive. Format: functional, organism-based. Also noted: dose 300 mg/kg. The essentials:
as §3

For data set [16], the system named is Mus musculus. The data set is described as follows: Evaluated for seizure threshold test at a dose 25 mg/kg &MST is the metrazole seizure threshold to persistent clonus. Type of data set: functional. An outline of the steps: as §1
Data set [17] deals with Mus musculus. The data set is described as follows: Evaluated for seizure threshold test at a dose 25 mg/kg &MMT is the maximal metrazole threshold to tonic flexion. Format: functional. The essentials:
as §3

Data set [18] can be described thus: Compound was evaluated for median lethal dose. Conditions: mouse, in vivo. Format: ADME, organism-based.
Data set [19] has as its system Mus musculus. The data set is described as follows: Evaluated for seizure threshold test at a dose 300 mg/kg & MMT is the maximal metrazole threshold to tonic flexion. Format: functional. An outline of the steps:
as §3

Data set [20] relates to Mus musculus. The data set is described as follows: Evaluated for seizure threshold test at a dose 300 mg/kg &MST is the metrazole seizure threshold to persistent clonus. Format: functional. An outline of the steps:
as §1

In data set [21] the test system is Mus musculus. The data set is described as follows: Evaluated for seizure threshold test at a dose 300 mg/kg &MMT is the maximal metrazole threshold to tonic flexion. Format: functional. An outline of the steps: as §3
Data set [22] deals with Mus musculus. The data set can be described thus: Effective dose (ED50) was determined (at 4hi)n sc Met (pentylenetetrazole) seizure threshold test. Format: functional. The essentials: as §2

With `Cc1ccccc1-n1c(C)nc2ccccc2c1=O` [METHAQUALONE], the Change is given as 42% with Mus musculus [1], 18% in the data set with Mus musculus [2], 40% in the data set with Mus musculus [3] and 17% with Mus musculus [4].
For `Cc1cc2c(c(C#N)c1C)NC(=O)CN=C2c1ccccc1F`, the IC50 in the data set with Mus musculus [5] stood at 0.01 nM. Moreover, the Change in the data set on Mus musculus [6] came to 65%; with Mus musculus [7], 50%; in the data set with Mus musculus [8] it was 30%; in the data set on Mus musculus [11], 23%. In addition, it took a dose of 48.9 mg/kg to reach the 50% effect level with Mus musculus [9] (ED50). Besides, the TD50 in data set [10] worked out at 710 mg/kg.
With `Cc1cc2c(c(C#N)c1C)NC=NC2C1CCCCC1` (centres undefined), the ED50 entry in the data set on Mus musculus [12] is “inactive”. The Change entry with Mus musculus [13] and with Mus musculus [15] was “inactive” throughout. The TD50 in [10] was greater than 600 mg/kg. In addition, in [14], the IC50 entry was “Not Active”.
In the case of `Cc1cc2c(c(C#N)c1C)NC=NC2C` (centres undefined), in the data set with Mus musculus [12], the ED50 entry was “inactive”. Moreover, the values for the Change with Mus musculus [16] and with Mus musculus [17] were -36% and -56%, respectively. Also, the TD50 in [10] amounted to 51.5 mg/kg. In data set [18], this compound yielded an LD50 of 150 mg/kg.
As for `Cc1cc(C(=O)C2CCCCC2)c(N)c(C#N)c1C`, the Change in the data set on Mus musculus [19] was 17%; in the data set on Mus musculus [15], “Not significant”. The compound further displayed a 50% effective dose (ED50) in the data set with Mus musculus [9] of 410 mg/kg. In addition, the TD50 in data set [10] is greater than 600 mg/kg.
With `Cc1cc2c(c(C#N)c1C)NC(=O)NC2c1ccccc1` (centres undefined), the Change was 36% in the data set with Mus musculus [20] and 22% in the data set with Mus musculus [21]. In the data set on Mus musculus [22], this compound came in with an ED50 of 600 mg/kg. In data set [10], the TD50 was greater than 1000 mg/kg.
